In brackets after ≈: the same amount, converted by molar mass. Activity calls are given as the source filed them. No cut-off for these calls is given here.
Columns and labels:
[1] = target: T1, C-X-C chemokine receptor type 1 (Homo sapiens, UniProt P25024); experiment: Antagonist activity at CXCR1 (unknown origin) transfected in RBL cells assessed as inhibition of IL-8-mediated intracellular calcium release preincubated for 30 mins followed by IL-8 addition by FLUO-4AM-based fluorescent microplate reader analysis; assay type: functional, cell-based
T1 sequence (P25024 whole entry): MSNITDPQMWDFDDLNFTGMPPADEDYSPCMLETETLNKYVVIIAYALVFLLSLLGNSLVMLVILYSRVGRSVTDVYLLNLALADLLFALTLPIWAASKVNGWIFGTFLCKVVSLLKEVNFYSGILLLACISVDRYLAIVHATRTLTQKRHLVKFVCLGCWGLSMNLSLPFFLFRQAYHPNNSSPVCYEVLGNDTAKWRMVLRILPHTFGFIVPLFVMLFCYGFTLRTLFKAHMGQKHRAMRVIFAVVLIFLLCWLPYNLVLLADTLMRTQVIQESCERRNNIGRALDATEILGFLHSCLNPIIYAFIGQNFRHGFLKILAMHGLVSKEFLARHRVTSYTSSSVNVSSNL
Method in brief: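 RBL cells stably expressing CXCR1 were preincubated 30 min with compound, then stimulated with IL8. Intracellular calcium release read by FLUO-4AM fluorescence on a microplate reader. IC50 from triplicate experiments, mean ± SE.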

[2] = target: T2, C-X-C chemokine receptor type 2 (Homo sapiens, UniProt P25025); experiment: Antagonist activity at CXCR2 (unknown origin) transfected in RBL cells assessed as inhibition of IL-8-mediated intracellular calcium release preincubated for 30 mins followed by IL-8 addition by FLUO-4AM-based fluorescent microplate reader analysis; assay type: functional, cell-based
T2 sequence (P25025 whole entry): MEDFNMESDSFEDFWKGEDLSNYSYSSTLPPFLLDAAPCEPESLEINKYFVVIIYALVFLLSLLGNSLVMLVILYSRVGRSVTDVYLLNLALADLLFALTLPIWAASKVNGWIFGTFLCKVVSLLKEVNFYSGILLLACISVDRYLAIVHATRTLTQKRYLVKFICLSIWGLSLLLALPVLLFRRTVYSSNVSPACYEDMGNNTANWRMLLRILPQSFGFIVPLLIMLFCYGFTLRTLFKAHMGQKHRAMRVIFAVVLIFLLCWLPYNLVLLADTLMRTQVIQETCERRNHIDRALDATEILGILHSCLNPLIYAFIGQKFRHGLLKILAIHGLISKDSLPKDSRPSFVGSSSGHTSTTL

[3] = Metabolic stability in human plasma assessed as compound remaining at 1 uM measured at 1 hr by LC-MS/MS analysis; assay type: ADME, cell-free; conditions: read-out: Stability
Method in brief: (§1)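 Compound at 1 µM was incubated in human plasma at 37°C for up to 24 h. Samples were taken at 0, 1, 4 and 24 h and analysed by LC-MS/MS, with results reported as % remaining.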

[4] = Metabolic stability in human plasma assessed as compound remaining at 1 uM measured at 4 hrs by LC-MS/MS analysis; assay type: ADME, cell-free; conditions: read-out: Stability; method in brief: as §1
[5] = Metabolic stability in human plasma assessed as compound remaining at 1 uM measured at 24 hrs by LC-MS/MS analysis; assay type: ADME, cell-free; conditions: read-out: Stability; method in brief: as §1
[6] = Solubility of the compound in 0.1 N HCl; assay type: physicochemical; conditions: buffer
[7] = tested on: Plasma; experiment: Metabolic stability in rat plasma; assay type: ADME, cell-free
[8] = tested on: Rattus norvegicus; experiment: AUC in rat at 1 mg/kg, po by LC-MS/MS analysis; assay type: ADME, organism-based; conditions: in vivo
[9] = tested on: Rattus norvegicus; experiment: Antiinflammatory activity in Sprague-Dawley rat ozone model of pulmonary inflammation assessed as reduction in neutrophil influx at 1 mg/kg, iv after 24 hrs by Wright-Giemsa staining assay; assay type: functional, organism-based
Method in brief: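 Sprague-Dawley rats, n = 4 per cohort, received a single iv dose at t = 0 in DMA/PEG400/0.9% saline (40:40:20). Vehicle groups were kept in air (negative) or 1 ppm ozone (positive), and treated groups in ozone, each for 4 h. At 24 h the rats were sacrificed and BALF was collected. Cells were spun down, Wright-Giemsa stained and neutrophils counted.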

[10] = target: T3, Interleukin-8 receptors, CXCR1/CXCR2 (Homo sapiens, UniProt P25025+P25024); experiment: Antagonist activity at CXCR1/CXCR2 in isolated human PMN assessed as inhibition of IL-8-mediated intracellular calcium flux; assay type: functional, cell-based
T3 sequence (P25025 whole entry): T2 sequence (P25025 whole entry)
T3 sequence (P25024 whole entry): T1 sequence (P25024 whole entry)
Method in brief: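 Isolated human neutrophils (PMNs); inhibition of calcium flux with IL8 as agonist; IC50 reported as mean ± SE from triplicate experiments.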

[11] = tested on: Rattus norvegicus; experiment: AUC in rat at 1 mg/kg, iv by LC-MS/MS analysis; assay type: ADME, organism-based; conditions: in vivo
Method in brief: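 Rats dosed intravenously at 1 mg/kg in DPS vehicle (dimethylacetamide/PEG400/0.9% saline 40:40:20). Plasma concentrations measured by LC-MS/MS against a calibration curve of test compound spiked in rat plasma, run alongside the samples; AUC given in μmol·hr/L.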

[12] = Oral bioavailability in rat at 1 mg/kg by LC-MS/MS analysis; assay type: ADME, organism-based; conditions: in vivo
Method in brief: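 Rats were dosed at 1 mg/kg both intravenously (vehicle dimethylacetamide/PEG400/0.9% saline 40:40:20) and by oral gavage (vehicle 0.1 N HCl or Labrasol, depending on compound). Plasma levels were measured by LC-MS/MS against a calibration curve of compound spiked into rat plasma, run alongside the samples. Oral and IV AUC are reported in μmol·hr/L.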

Q: For `CN(Cc1ccc(B(O)O)cc1)c1ccc(C(=O)Nc2ccc(F)cc2)cn1`, which IC50 [1] is on record?
A: 1400 nM

Q: What about the IC50 [2] of the same compound?
A: 1100 nM

Q: For `CN(Cc1cccc(B(O)O)c1)c1ncc(C(=O)Nc2ccc(F)cc2)cn1`, which IC50 [1] is on record?
A: 2500 nM

Q: What about the IC50 [2] of the same compound?
A: 2500 nM

Q: Which IC50 [1] does the source give for `CN(Cc1ccccc1B(O)O)c1ccc(C(=O)Nc2ccc(F)cc2)cn1` here?
A: > 5000 nM

Q: And the IC50 [2]?
A: > 5000 nM

Q: For `CN(Cc1cccc(B(O)O)c1)c1ccc(C(=O)Nc2ccc(F)cc2)cn1`, which IC50 [1] is on record?
A: 4100 nM

Q: What about the IC50 [2] of the same compound?
A: 410 nM

Q: Which IC50 [1] does the source give for `O=C(Nc1ccc(F)cc1)c1ccc(N(Cc2ccc(B(O)O)cn2)Cc2ccco2)nc1` here?
A: 3.3 nM

Q: And the IC50 [2]?
A: 21 nM

Q: With `CN(Cc1ccc(B(O)O)cn1)c1ncc(C(=O)Nc2ccc(F)cc2)cn1` as the compound, how does the IC50 [1] read?
A: 1700 nM

Q: What about the IC50 [2] of the same compound?
A: 933 nM

Q: With `O=C(Nc1ccc(F)cc1)c1cnc(N(Cc2ccc(B(O)O)cn2)Cc2ccco2)nc1` as the compound, how does the IC50 [1] read?
A: 444 nM

Q: What about the IC50 [2] of the same compound?
A: 655 nM

Q: For `O=C(Nc1ccc(F)cc1)c1ccc(SCc2cc(OC(F)(F)F)ccc2B(O)O)nc1`, which remaining at 1 h, 1 µM [3] is on record?
A: 62%

Q: And the remaining at 4 h, 1 µM [4]?
A: 34%

Q: What about the remaining at 24 h, 1 µM [5] of the same compound?
A: 2%

Q: What about the solubility [6] of the same compound?
A: Insoluble

Q: What about the Stability [7] of the same compound?
A: Stable

Q: What about the AUC ([8]; BLD = below limit of detection) of the same compound?
A: BLD

Q: And the Activity [9]?
A: Active

Q: With `O=C(Nc1ccc(F)cc1)c1cnc(N(Cc2ccccc2)Cc2ccc(B(O)O)cn2)nc1` as the compound, how does the IC50 [1] read?
A: 7 nM

Q: And the IC50 [2]?
A: 4 nM

Q: And the IC50 [10]?
A: 185 nM

Q: What about the remaining at 1 h, 1 µM [3] of the same compound?
A: 90%

Q: What about the remaining at 4 h, 1 µM [4] of the same compound?
A: 71%

Q: What about the remaining at 24 h, 1 µM [5] of the same compound?
A: 62%

Q: What about the solubility [6] of the same compound?
A: 0.5 mg/mL (≈ 1090 µM)

Q: What about the Stability [7] of the same compound?
A: Stable

Q: And the AUC [11]?
A: 4.37 µmol·h/L

Q: What about the AUC [8] of the same compound?
A: 1.15 µmol·h/L

Q: And the bioavailability [12]?
A: 24%

Q: And the Activity [9]?
A: Active

Q: Which IC50 [1] does the source give for `CN(Cc1ccc(B(O)O)cn1)c1ccc(C(=O)Nc2ccc(F)cc2)cn1` here?
A: 1700 nM

Q: And the IC50 [2]?
A: 81 nM

Q: Which IC50 [1] does the source give for `O=C(Nc1ccc(F)cc1)c1ccc(NCc2ccc(B(O)O)cc2)nc1` here?
A: 4300 nM

Q: What about the IC50 [2] of the same compound?
A: 2200 nM

Q: Which IC50 [1] does the source give for `O=C(Nc1ccc(F)cc1)c1ccc(N(Cc2ccc(B(O)O)cn2)CC2CCOCC2)nc1` here?
A: > 5000 nM

Q: What about the IC50 [2] of the same compound?
A: 2300 nM

Q: For `O=C(Nc1ccc(F)cc1)c1ccc(N(Cc2ccccn2)Cc2ccc(B(O)O)cn2)nc1`, which IC50 [1] is on record?
A: > 5000 nM

Q: What about the IC50 [2] of the same compound?
A: 4850 nM

Q: For `O=C(Nc1ccc(F)cc1)c1ccc(N(Cc2ccccc2)Cc2ccc(B(O)O)cn2)nc1`, which IC50 [1] is on record?
A: 326 nM

Q: And the IC50 [2]?
A: 298 nM

Q: With `O=C(Nc1ccc(F)cc1)c1cnc(NCc2cccc(B(O)O)c2)nc1` as the compound, how does the IC50 [1] read?
A: 1340 nM

Q: And the IC50 [2]?
A: 918 nM

Q: Which IC50 [1] does the source give for `NCCN(Cc1ccc(B(O)O)cn1)c1ncc(C(=O)Nc2ccc(F)cc2)cn1` here?
A: > 5000 nM

Q: What about the IC50 [2] of the same compound?
A: > 5000 nM

Q: With `CN(Cc1ccccc1B(O)O)c1ncc(C(=O)Nc2ccc(F)cc2)cn1` as the compound, how does the IC50 [1] read?
A: > 5000 nM

Q: And the IC50 [2]?
A: > 5000 nM

Q: With `O=C(Nc1ccc(F)cc1)c1ccc(NCc2cccc(B(O)O)c2)nc1` as the compound, how does the IC50 [1] read?
A: 611 nM

Q: And the IC50 [2]?
A: 733 nM

Q: Which IC50 [1] does the source give for `CN(Cc1ccc(B(O)O)cc1)c1ncc(C(=O)Nc2ccc(F)cc2)cn1` here?
A: 681 nM

Q: And the IC50 [2]?
A: 121 nM

Q: With `O=C(Nc1ccc(F)cc1)c1cnc(N(Cc2ccccn2)Cc2ccc(B(O)O)cn2)nc1` as the compound, how does the IC50 [1] read?
A: 2050 nM

Q: And the IC50 [2]?
A: 4310 nM

Q: Which IC50 [1] does the source give for `O=C(O)CN(Cc1ccc(B(O)O)cn1)c1ncc(C(=O)Nc2ccc(F)cc2)cn1` here?
A: > 5000 nM

Q: What about the IC50 [2] of the same compound?
A: > 5000 nM

Q: With `O=C(Nc1ccc(F)cc1)c1ccc(NCc2ccccc2B(O)O)nc1` as the compound, how does the IC50 [1] read?
A: > 5000 nM

Q: What about the IC50 [2] of the same compound?
A: > 5000 nM

Q: Which IC50 [1] does the source give for `O=C(Nc1ccc(F)cc1)c1cnc(NCc2ccc(B(O)O)cc2)nc1` here?
A: 1700 nM

Q: What about the IC50 [2] of the same compound?
A: 2600 nM
